Results taken from ChEMBL document CHEMBL1773037, “Evaluation of superior BACE1 cleavage sequences containing unnatural amino acids” (Bioorg Med Chem, 2011).
Active and inactive are the calls of the source. The rule behind the calls is not given here. Non-standard residues stand in square brackets, D forms with d. Residues, ends and D or L forms follow the SMILES beside them. 2Thi = N[C@@H](Cc1cccs1)C(=O)O; Cha = N[C@@H](CC1CCCCC1)C(=O)O; Cit = NC(=O)NCCC[C@H](N)C(=O)O; Phg = N[C@H](C(=O)O)c1ccccc1; Nva = CCC[C@H](N)C(=O)O; Abu = CC[C@H](N)C(=O)O

Assays:
[1] = molecular target: Beta-secretase 1 (Homo sapiens) (UniProt P56817); test: Activity of recombinant BACE assessed as retention time of substrate by HPLC method
Chain of Beta-secretase 1 (Homo sapiens) (P56817 whole entry): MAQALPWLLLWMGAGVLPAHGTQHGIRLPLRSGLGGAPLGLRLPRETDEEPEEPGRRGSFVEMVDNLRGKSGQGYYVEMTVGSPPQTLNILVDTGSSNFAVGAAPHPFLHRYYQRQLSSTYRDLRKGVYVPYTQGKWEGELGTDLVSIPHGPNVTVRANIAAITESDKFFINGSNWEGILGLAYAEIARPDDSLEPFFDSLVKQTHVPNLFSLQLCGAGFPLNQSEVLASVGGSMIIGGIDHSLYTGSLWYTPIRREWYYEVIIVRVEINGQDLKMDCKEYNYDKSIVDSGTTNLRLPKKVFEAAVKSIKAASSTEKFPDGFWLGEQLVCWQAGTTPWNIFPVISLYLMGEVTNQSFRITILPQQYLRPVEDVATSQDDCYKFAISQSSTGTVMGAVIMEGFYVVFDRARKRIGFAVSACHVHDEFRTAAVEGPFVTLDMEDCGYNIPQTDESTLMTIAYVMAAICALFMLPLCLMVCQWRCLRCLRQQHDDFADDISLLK

[2] = molecular target: Beta-secretase 1 (Homo sapiens) (UniProt P56817); test: Activity of recombinant BACE assessed as substrate cleavage at 300 uM after 3 hrs by HPLC analysis
Method in brief: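 Individually synthesized, purified substrates at 300 µM in 40 mM AcONa buffer, pH 4.5, 37 °C. rBACE1 used at 60 nM (P1, P4 substrates), 30 nM (P2, P3 substrates) or 10 nM (P1' substrates and the dodecapeptide). Aliquots taken at 0, 1 and 3 h, quenched with 7 M GuHCl, and the decrease in each substrate peak monitored by HPLC.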

Structure (SMILES)	retention time [1]	Activity [2]
CC[C@H](C)[C@H](N)C(=O)N[C@@H](CO)C(=O)N[C@@H](CCC(=O)O)C(=O)N[C@H](C(=O)N[C@@H](Cc1cccs1)C(=O)N[C@@H](CC(C)C)C(=O)N[C@@H](CC(=O)O)C(=O)N[C@@H](C)C(=O)N[C@@H](CCC(=O)O)C(=O)N[C@@H](Cc1ccccc1)C(=O)N[C@@H](CCCNC(=N)N)C(=O)N[C@@H](Cc1cnc[nH]1)C(N)=O)C(C)C (H-ISEV[2Thi]LDAEFRH-NH2)	0.551 h	Active
CC[C@H](C)[C@H](N)C(=O)N[C@@H](CO)C(=O)N[C@@H](CCC(=O)O)C(=O)N[C@H](C(=O)N[C@@H](CC(N)=O)C(=O)N[C@@H](CC(=O)O)C(=O)N[C@@H](CC(=O)O)C(=O)N[C@@H](C)C(=O)N[C@@H](CCC(=O)O)C(=O)N[C@@H](Cc1ccccc1)C(=O)N[C@@H](CCCNC(=N)N)C(=O)N[C@@H](Cc1cnc[nH]1)C(N)=O)C(C)C (H-ISEVNDDAEFRH-NH2)	–	Active
CC[C@H](C)[C@H](N)C(=O)N[C@@H](CO)C(=O)N[C@@H](CCC(=O)O)C(=O)N[C@H](C(=O)N[C@@H](CCSC)C(=O)N[C@@H](CC(C)C)C(=O)N[C@@H](CC(=O)O)C(=O)N[C@@H](C)C(=O)N[C@@H](CCC(=O)O)C(=O)N[C@@H](Cc1ccccc1)C(=O)N[C@@H](CCCNC(=N)N)C(=O)N[C@@H](Cc1cnc[nH]1)C(N)=O)C(C)C (H-ISEVMLDAEFRH-NH2)	0.521 h	Active
CC[C@H](C)[C@H](N)C(=O)N[C@@H](CO)C(=O)N[C@@H](CCCNC(N)=O)C(=O)N[C@H](C(=O)N[C@@H](CC(N)=O)C(=O)N[C@@H](CC(C)C)C(=O)N[C@@H](CC(=O)O)C(=O)N[C@@H](C)C(=O)N[C@@H](CCC(=O)O)C(=O)N[C@@H](Cc1ccccc1)C(=O)N[C@@H](CCCNC(=N)N)C(=O)N[C@@H](Cc1cnc[nH]1)C(N)=O)C(C)C (H-IS[Cit]VNLDAEFRH-NH2)	0.474 h	Active
CC[C@H](C)[C@H](N)C(=O)N[C@@H](CO)C(=O)N[C@@H](CCC(=O)O)C(=O)N[C@H](C(=O)N[C@@H](CC(=O)O)C(=O)N[C@@H](CC(C)C)C(=O)N[C@@H](CC(=O)O)C(=O)N[C@@H](C)C(=O)N[C@@H](CCC(=O)O)C(=O)N[C@@H](Cc1ccccc1)C(=O)N[C@@H](CCCNC(=N)N)C(=O)N[C@@H](Cc1cnc[nH]1)C(N)=O)C(C)C (H-ISEVDLDAEFRH-NH2)	0.49 h	Active
CC[C@H](C)[C@H](N)C(=O)N[C@@H](CO)C(=O)N[C@@H](CCC(=O)O)C(=O)N[C@H](C(=O)N[C@@H](CC(N)=O)C(=O)N[C@@H](CCSC)C(=O)N[C@@H](CC(=O)O)C(=O)N[C@@H](C)C(=O)N[C@@H](CCC(=O)O)C(=O)N[C@@H](Cc1ccccc1)C(=O)N[C@@H](CCCNC(=N)N)C(=O)N[C@@H](Cc1cnc[nH]1)C(N)=O)C(C)C (H-ISEVNMDAEFRH-NH2)	–	Active
CC[C@H](C)[C@H](N)C(=O)N[C@@H](CO)C(=O)N[C@H](C(=O)N[C@H](C(=O)N[C@@H](CC(N)=O)C(=O)N[C@@H](CC(C)C)C(=O)N[C@@H](CC(=O)O)C(=O)N[C@@H](C)C(=O)N[C@@H](CCC(=O)O)C(=O)N[C@@H](Cc1ccccc1)C(=O)N[C@@H](CCCNC(=N)N)C(=O)N[C@@H](Cc1cnc[nH]1)C(N)=O)C(C)C)c1ccccc1 (H-IS[Phg]VNLDAEFRH-NH2)	0.582 h	Active
CC[C@H](C)[C@H](N)C(=O)N[C@@H](CO)C(=O)N[C@@H](CCC(=O)O)C(=O)N[C@H](C(=O)N[C@@H](CC(N)=O)C(=O)N[C@@H](CC(C)C)C(=O)N[C@@H](CC(=O)O)C(=O)N[C@@H](C)C(=O)N[C@@H](CCC(=O)O)C(=O)N[C@@H](Cc1ccccc1)C(=O)N[C@@H](CCCNC(=N)N)C(=O)N[C@@H](Cc1cnc[nH]1)C(N)=O)[C@@H](C)CC (H-ISEINLDAEFRH-NH2)	0.517 h	Active
CCC[C@H](NC(=O)[C@H](CCC(=O)O)NC(=O)[C@H](CO)NC(=O)[C@@H](N)[C@@H](C)CC)C(=O)N[C@@H](CC(N)=O)C(=O)N[C@@H](CC(C)C)C(=O)N[C@@H](CC(=O)O)C(=O)N[C@@H](C)C(=O)N[C@@H](CCC(=O)O)C(=O)N[C@@H](Cc1ccccc1)C(=O)N[C@@H](CCCNC(=N)N)C(=O)N[C@@H](Cc1cnc[nH]1)C(N)=O (H-ISE[Nva]NLDAEFRH-NH2)	0.496 h	Active
CCC[C@H](NC(=O)[C@@H](NC(=O)[C@H](CCC(=O)O)NC(=O)[C@H](CO)NC(=O)[C@@H](N)[C@@H](C)CC)C(C)C)C(=O)N[C@@H](CC(C)C)C(=O)N[C@@H](CC(=O)O)C(=O)N[C@@H](C)C(=O)N[C@@H](CCC(=O)O)C(=O)N[C@@H](Cc1ccccc1)C(=O)N[C@@H](CCCNC(=N)N)C(=O)N[C@@H](Cc1cnc[nH]1)C(N)=O (H-ISEV[Nva]LDAEFRH-NH2)	0.521 h	Active
CCC[C@H](NC(=O)[C@H](CC(C)C)NC(=O)[C@H](CC(N)=O)NC(=O)[C@@H](NC(=O)[C@H](CCC(=O)O)NC(=O)[C@H](CO)NC(=O)[C@@H](N)[C@@H](C)CC)C(C)C)C(=O)N[C@@H](C)C(=O)N[C@@H](CCC(=O)O)C(=O)N[C@@H](Cc1ccccc1)C(=O)N[C@@H](CCCNC(=N)N)C(=O)N[C@@H](Cc1cnc[nH]1)C(N)=O (H-ISEVNL[Nva]AEFRH-NH2)	0.622 h	Active
CC[C@H](C)[C@H](N)C(=O)N[C@@H](CO)C(=O)N[C@@H](CCC(=O)O)C(=O)N[C@H](C(=O)N[C@@H](CC(N)=O)C(=O)N[C@@H](CC(C)C)C(=O)N[C@@H](CCSC)C(=O)N[C@@H](C)C(=O)N[C@@H](CCC(=O)O)C(=O)N[C@@H](Cc1ccccc1)C(=O)N[C@@H](CCCNC(=N)N)C(=O)N[C@@H](Cc1cnc[nH]1)C(N)=O)C(C)C (H-ISEVNLMAEFRH-NH2)	0.622 h	Active
CC[C@H](C)[C@H](N)C(=O)N[C@@H](CO)C(=O)N[C@@H](CCC(=O)O)C(=O)N[C@H](C(=O)N[C@@H](CC(N)=O)C(=O)N[C@@H](Cc1ccccc1)C(=O)N[C@@H](CC(=O)O)C(=O)N[C@@H](C)C(=O)N[C@@H](CCC(=O)O)C(=O)N[C@@H](Cc1ccccc1)C(=O)N[C@@H](CCCNC(=N)N)C(=O)N[C@@H](Cc1cnc[nH]1)C(N)=O)C(C)C (H-ISEVNFDAEFRH-NH2)	0.502 h	50%
CC[C@H](C)[C@H](N)C(=O)N[C@@H](CO)C(=O)N[C@@H](Cc1cccs1)C(=O)N[C@H](C(=O)N[C@@H](CC(N)=O)C(=O)N[C@@H](CC(C)C)C(=O)N[C@@H](CC(=O)O)C(=O)N[C@@H](C)C(=O)N[C@@H](CCC(=O)O)C(=O)N[C@@H](Cc1ccccc1)C(=O)N[C@@H](CCCNC(=N)N)C(=O)N[C@@H](Cc1cnc[nH]1)C(N)=O)C(C)C (H-IS[2Thi]VNLDAEFRH-NH2)	0.591 h	–
CC[C@H](NC(=O)[C@H](CC(C)C)NC(=O)[C@H](CC(N)=O)NC(=O)[C@@H](NC(=O)[C@H](CCC(=O)O)NC(=O)[C@H](CO)NC(=O)[C@@H](N)[C@@H](C)CC)C(C)C)C(=O)N[C@@H](C)C(=O)N[C@@H](CCC(=O)O)C(=O)N[C@@H](Cc1ccccc1)C(=O)N[C@@H](CCCNC(=N)N)C(=O)N[C@@H](Cc1cnc[nH]1)C(N)=O (H-ISEVNL[Abu]AEFRH-NH2)	0.585 h	Active
CC[C@H](C)[C@H](N)C(=O)N[C@@H](CO)C(=O)N[C@@H](CC1CCCCC1)C(=O)N[C@H](C(=O)N[C@@H](CC(N)=O)C(=O)N[C@@H](CC(C)C)C(=O)N[C@@H](CC(=O)O)C(=O)N[C@@H](C)C(=O)N[C@@H](CCC(=O)O)C(=O)N[C@@H](Cc1ccccc1)C(=O)N[C@@H](CCCNC(=N)N)C(=O)N[C@@H](Cc1cnc[nH]1)C(N)=O)C(C)C (H-IS[Cha]VNLDAEFRH-NH2)	0.689 h	–
